Sampled rows, rich in hits. Any-hit rate of the full collection: about 2.3%.
STAT3 inh = reduces IL-6 driven STAT3 reporter signal; U3A cells, IL-6 STAT3-luciferase reporter, luminescence; host cell line lacks STAT1; inhibition, % at 5.5 µM; 0.89% of 190,000 active;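 active means inhibition above the mean inhibition across all screened compounds plus 3 SD, cut at about 44% in these data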;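 further: 0% = DMSO only wells and 100% = 100 µM nifuroxazide control wells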
PPC-1+TRAIL kill = compounds killing PPC-1 cancer cells with TRAIL present (potentiator screen, no TRAIL-free arm); 0.41% of 220,000 active; AID 1443; PPC-1 cells + TRAIL, ATPLite viability luminescence; cell killing (% activity), % at 4 µM or 5 µM;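 active means cell killing above 50% in the first pass at 4 µM, then a duplicate retest at 5 µM averaging 50% or more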;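 further: plate controls were cells with TRAIL plus DMSO for no effect and medium-only wells lacking cells for full effect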
HSP90 refold inh = blocks HSP90-mediated luciferase refolding in reticulocyte lysate; Rabbit reticulocyte lysate, luciferase refolding luminescence, 3 h; 0.91% of 290,000 active; inhibition, % at 5.6 µM;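 active means inhibition above the screen-wide mean plus 3 SD, computed separately per campaign, cut at about 16% in these data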;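 further: 0% = DMSO wells and 100% = 60 µM geldanamycin wells; inhibitors lower the luminescence because luciferase stays unfolded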
STAT1 blocker = reduces IFN-gamma driven STAT1 reporter signal; NIH 3T3 STAT1-luciferase reporter, luminescence; inhibition, % at 5.5 µM; 0.35% of 200,000 active; AID 920;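 active means inhibition above a set limit, the mean inhibition across all tested compounds plus 3 SD, cut at about 34% in these data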;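 further: 0% = IFN-gamma with DMSO and 100% = IFN-gamma with 300 µM nifuroxazide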
STAT3 act = activators of IL-6 induced STAT3 signaling | U3A cells, IL-6 STAT3-luciferase reporter, luminescence; 100% = signal with IL-6 EC80 alone | activation (% of control), % at 5.6 µM | 0.91% of 190,000 active;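 active means activation above the screen-wide mean of compound activation plus 3 SD, cut at about 130% in these data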;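 further: 0% = background luminescence of wells with medium and substrate only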
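Material: STAT3-luciferase reporter U3A cells; Probe or stimulus: IL-6 (33 ng/mL); Incubation: compound pre-incubation 1 h before IL-6, then 6 h stimulation at 37 °C; Technique: luminescence from STAT3-driven luciferase reporter; Evaluation: % activation versus median of IL-6-stimulated wells; Controls: IL-6-only high control.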
C8 TRAIL sens = caspase-8 TRAIL sensitization | NB7+C8 cells + TRAIL, ATPlite viability luminescence | inhibition (viability loss, TRAIL sensitization), % at 10 µM | 1% of 360,000 active;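 active means compounds causing at least 50% loss of cell viability in the single-dose screen, relative to plate controls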
PPC1 cytotox = PPC-1 cell cytotoxicity | shares compounds with PPC-1+TRAIL kill | PPC-1 viability, ATPlite luminescence, overnight | cytotoxicity, % at 5 µM | 50% of 1,200 active;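 active means reconfirmed compounds whose average cytotoxicity reaches 50% or more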;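 further: 0% = DMSO-treated cells and 100% = wells holding medium but no cells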
* marks the source's active call; other numbers are inactive results; . = not tested or not shown.

SMILES | STAT3 inh | PPC-1+TRAIL kill | HSP90 refold inh | STAT1 blocker | STAT3 act | C8 TRAIL sens | PPC1 cytotox
COc1ccc(-c2nc3ccccc3s2)cc1 | 84.8* | 59.8* | 17.7* | 72.8* | 26.9 | 84.1* | 60.9*
Cn1c(=O)c2c(nc3n2CC(O)CN3c2ccccc2)n(C)c1=O (centres undefined) | . | . | . | . | . | 3.1 | .
CC(=O)C1=C(C)NC(SCC(N)=O)=C(C#N)C1c1cccs1 (centres undefined) | 1.0 | 17.8 | -1.0 | -0.5 | 97.9 | -6.1 | 10.6
Cn1nccc1NC(=O)c1nccnc1C(=O)O | . | -12.8 | -0.7 | . | . | -19.0 | .
CCOC(=O)c1ccc2c(c1)sc(=NC(=O)c1ccco1)n2CCOC | -2.3 | 32.8 | -0.1 | -1.3 | 101.5 | 1.1 | .
O=C1c2cccc3c([N+](=O)[O-])ccc(c23)C(=O)N1Cc1cccnc1 | 4.1 | 26.3 | 0.4 | -5.8 | 103.8 | 2.3 | 14.0
Cc1nn(Cc2ccccc2Cl)c(C)c1NC(=O)CSc1n[nH]c(C)c1[N+](=O)[O-] | 5.6 | 6.0 | 3.3 | 6.2 | 92.0 | . | .
Cc1cc(C)c(S(=O)(=O)/N=C2\C=C(NS(=O)(=O)c3ccccc3)C(=O)c3ccccc32)c(C)c1 | . | . | -4.7 | . | . | -2.4 | .
O=C(C1Cc2ccccc2CN1S(=O)(=O)c1ccc(F)cc1)N1CCCCC1 (centres undefined) | 10.9 | 15.2 | 5.6 | 6.9 | 95.2 | -3.7 | 2.3
CCN(CC)CCn1nc2c3c(cccc3c1=O)-c1ccccc1-2 | -42.6 | 20.0 | 2.0 | -146.8 | 134.5* | 12.9 | 18.3
CCOc1ccc(NC(=O)CCC(=O)c2ccc(F)cc2)cc1 | . | . | 5.0 | . | . | 0.1 | .
CC(C)OC(=O)Nc1ccc2c(c1)N(C(=O)N1CCN(C)CC1)c1ccccc1CC2 | . | 74.5* | 3.9 | . | . | 78.9* | 73.5*
O=C1C(=O)N(CCN2CCOCC2)C(c2cccnc2)/C1=C(/O)c1ccccc1 (centres undefined) | -0.3 | . | -1.9 | -5.6 | 105.5 | . | .
Cc1ccc(/C=N/NC(=O)c2cc3c(ccc4ccccc43)o2)o1 | . | . | 3.5 | . | . | -5.3 | .
CSc1ccc(/C=C/C(=O)NC(=O)c2ccccc2O)cc1 | 26.3 | 60.1* | 1.6 | 3.1 | 79.1 | 52.4* | 61.9*
COc1cccc(/C=N/NC(=O)C[n+]2ccccc2)c1O | 7.8 | -0.2 | 0.9 | 4.3 | 92.4 | -7.6 | .
Cc1cn2nc(N)c3ccccc3c2n1 | 5.5 | 18.3 | -2.5 | 0.0 | 100.7 | 17.0 | .
O=c1c2ccccc2ncn1-c1ccc(Cl)c(Cl)c1 | -3.7 | 7.5 | -1.6 | -12.6 | 104.2 | -2.4 | .
CCOC(=O)C[C@H]1c2cc(F)ccc2S(=O)(=O)N1C1CCCC1 | . | . | . | . | . | 3.5 | .
CCN(CC)S(=O)(=O)c1cc(NC(=O)C(C)Nc2ccccc2N2CCOCC2)ccc1C (centres undefined) | -6.9 | 14.2 | 2.8 | 3.6 | 106.7 | -3.0 | .
O=C(CSc1ncn[nH]1)Nc1nc(-c2ccccc2)cs1 | 10.2 | 0.8 | 4.4 | 1.9 | 94.3 | -6.7 | -3.9
C/C(=N\N1C(=O)c2ccccc2NC1c1ccccc1)c1ccccc1O (centres undefined) | 32.2 | 48.0 | -1.5 | -45.6 | 75.7 | 69.9* | 42.3
CCOc1ccc(NC(=O)c2ccccc2O)cc1 | 24.2 | 68.2* | 1.1 | -2.8 | 83.1 | 58.5* | 64.1*
Cc1ccc(OCCNC(=O)c2ccc(C)cc2)cc1 | . | . | 0.7 | . | . | -23.3 | .
NS(=O)(=O)c1cccc(NC(=S)NCc2ccc3c(c2)OCO3)c1 | 5.2 | 9.1 | -2.9 | 0.7 | 102.9 | -4.6 | 0.2
SMILES | STAT3 inh | PPC-1+TRAIL kill | HSP90 refold inh | STAT1 blocker | STAT3 act | C8 TRAIL sens | PPC1 cytotox
Cc1ccc(NC(=O)CN(C)CC(=O)N(C)Cc2ccccc2)cc1 | . | . | . | . | . | 7.3 | .
COc1ccc(-c2nc(-c3cccc(C)c3)no2)cc1OC | 5.8 | -0.7 | -1.6 | -45.9 | 97.8 | 5.1 | .
CCCN1C(=O)/C(=C2\SC(N3CCCCC3)=NC2=O)c2ccccc21 | -2.1 | 31.3 | 5.2 | -29.3 | 104.4 | 42.6 | 15.6
CCOC(=O)N1CCN(C(=O)c2cc(-c3ccc(OCC)cc3)nc3ccccc23)CC1 | -0.7 | 82.2* | 0.0 | -50.9 | 102.9 | 88.8* | 83.0*
COc1cc(/C=N/Nc2ccc(C(=O)O)cc2)cc(OC)c1OC | . | 10.1 | 11.4 | . | . | 7.5 | .
O=C(NC(NC(=S)Nc1ccccc1Cl)C(Cl)(Cl)Cl)c1cccc(Cl)c1 (centres undefined) | -5.4 | 18.4 | 0.8 | 7.4 | 107.5 | 25.7 | .
Cc1ccc(O)c(NC(=S)NC(=O)/C=C/c2ccccc2)c1 | . | . | 0.6 | . | . | -3.3 | .
CCCc1cc(=O)[nH]c(SCC(=O)N2CCC(C)CC2)n1 | . | . | -1.0 | . | . | -17.2 | .
Cc1ccc(CSc2nnc(C)c(=O)n2N)cc1 | 20.0 | 18.2 | 0.2 | -4.0 | 84.9 | -12.7 | .
O=C(Nc1ccc(Cl)cc1)c1ccc(CN2CCc3ccccc3C2)cc1 | . | . | 0.0 | . | . | 29.1 | .
CCNC(=S)N/N=C/c1sc(N2CCCCC2)nc1-c1cccs1 | -14.8 | 28.6 | -3.1 | -17.0 | 109.7 | 23.4 | 40.6
Cc1ccc(Nc2nc(Oc3ccc(OCc4ccccc4)nn3)nc(N3CCOCC3)n2)cc1 | 4.4 | 15.8 | 4.9 | 0.6 | 98.6 | 29.0 | 12.9
Cc1ccc(S(=O)(=O)NCC(=O)NC2CCCCCC2)cc1 | 11.2 | 8.1 | 0.0 | 0.0 | 95.2 | -31.7 | -2.6
Cc1ccc(NC(=O)N2CCCc3ccccc32)cc1 | 13.1 | 3.2 | 0.2 | -8.1 | 91.6 | -12.0 | .
Cc1ccc(NC(=O)c2cc3ccccc3o2)cc1S(=O)(=O)N(C)C | 8.3 | 49.5 | -3.6 | -46.8 | 93.3 | 66.9* | 46.2
Cc1cc(C)n(-c2nc3ccccc3c(=O)n2OCC(=O)OCc2ccccc2)n1 | 10.3 | -0.8 | -0.8 | -4.9 | 98.7 | 3.7 | .
C/C(=N\NC(=O)c1n[nH]c2c1CCC2)c1ccco1 | . | 39.5 | 3.0 | . | . | 63.7* | 40.2
CN(C)C(=O)N1CCN(S(=O)(=O)c2ccc3ccccc3c2)CC1 | . | . | -1.5 | . | . | -1.7 | .
O=C(CSc1nn(-c2ccccc2)c(=S)s1)Nn1cnnc1 | 5.9 | 14.6 | 2.6 | -1.2 | 100.4 | 3.8 | .
O=C(/C=C/Nc1ccc(Br)cc1F)c1ccco1 | 95.7* | 89.0* | 10.2 | 81.5* | 19.0 | 91.5* | 88.9*
Cc1ccc(Cn2ccsc2=NC(=O)CCl)cc1 | 27.8 | 91.5* | -1.1 | 33.6 | 78.2 | 97.8* | 90.8*
CN(CC1CCCO1)S(=O)(=O)c1ccc(C(=O)Nc2ccc3c(c2)OCO3)cc1 (centres undefined) | 8.0 | 3.8 | 2.3 | 8.5 | 96.3 | 5.4 | .
O=[N+]([O-])c1ccc(Sc2cccc[n+]2[O-])c2nonc12 | . | 34.1 | 23.7* | . | . | 19.1 | 30.9
CC(C)NC(=O)COC(=O)c1cc(F)c(F)cc1Cl | -2.4 | 9.5 | -2.1 | 0.3 | 101.9 | 0.2 | 14.6
CCOC(=O)COc1ccc2c3c(c(=O)oc2c1C)CCC3 | 32.9 | 7.6 | 1.2 | 8.8 | 74.8 | 0.7 | 13.8

Screening results (PubChem)
